# Assay results published in ChEMBL document CHEMBL4257561, “7-Deacetyl-10-alkylthiocolchicine derivatives - new compounds with potent anticancer and fungicidal activity” (Medchemcomm, 2018).
# Legend:
# Trichoderma viride [1] = experiment: Fungicidal activity against Trichoderma viride Pers after 7 days by microtiter method; type: functional; settings: 168 h
# Outline: (§1)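 Single-spore isolates kept on PDA slants. Spore suspensions ([…] CFU/mL) taken from two-week slants. Compound stock was 10 mg in 200 µL methanol; 10 µL of stock added to 100 µL PDA (39 g/L) per well, then 10 µL spores. Incubated aerobically 7 days, 28±1°C, RH >95%, dark. Growth scored on a three-point scale (+/±/−). Triplicates, with untreated and IPBC controls.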
# Trichoderma viride [2] = experiment: Antifungal activity against Trichoderma viride Pers after 7 days by microtiter method; type: functional; settings: 168 h
# Talaromyces funiculosus [3] = experiment: Fungicidal activity against Penicillium funiculosum BAM22 ATCC 11797 after 7 days by microtiter method; type: functional; settings: BAM22 ATCC 11797, 168 h; outline: as §1
# MDA-MB-231 = experiment: cells; type: functional, cell-based; settings: Homo sapiens, MDA-MB-231, 72 h
# SK-OV-3 [4] = experiment: cells; type: functional, cell-based; settings: Homo sapiens, SK-OV-3, 72 h
# cells = type: cell-based; settings: Homo sapiens, 72 h
# Aspergillus versicolor [5] = experiment: microbe, parasite or virus in culture; type: functional; settings: BAM8 ATCC 11730, 168 h
# Chaetomium globosum [6] = experiment: microbe, parasite or virus in culture; type: functional; settings: BAM12 ATCC 6205, 168 h
# Paecilomyces variotii [7] = experiment: Fungicidal activity against Paecilomyces variotii BAM19 ATCC 18502 after 7 days by microtiter method; type: functional; settings: BAM19 ATCC 18502, 168 h; outline: as §1
# Penicillium cyclopium [8] = experiment: Fungicidal activity against Penicillium cyclopium Westling after 7 days by microtiter method; type: functional; settings: 168 h; outline: as §1
# Aureobasidium pullulans [9] = experiment: Fungicidal activity against Aureobasidium pullulans BAM10 ATCC 9348 after 7 days by microtiter method; type: functional; settings: BAM10 ATCC 9348, 168 h; outline: as §1
# Aspergillus versicolor [10] = experiment: Fungicidal activity against Aspergillus versicolor BAM8 ATCC 11730 after 7 days by microtiter method; type: functional; settings: BAM8 ATCC 11730, 168 h; outline: as §1
# Paecilomyces variotii [11] = experiment: microbe, parasite or virus in culture; type: functional; settings: BAM19 ATCC 18502, 168 h
# Chaetomium globosum [12] = experiment: Fungicidal activity against Chaetomium globosum BAM12 ATCC 6205 after 7 days by microtiter method; type: functional; settings: BAM12 ATCC 6205, 168 h; outline: as §1
# MCF7 = experiment: cells; type: functional, cell-based; settings: Homo sapiens, MCF7, 72 h
# Aspergillus niger [13] = experiment: Fungicidal activity against Aspergillus niger van Tiegen BAM4 ATCC 6275 after 7 days by microtiter method; type: functional; settings: van Tiegen BAM4 ATCC 6275, 168 h; outline: as §1
# LoVo = experiment: cells; type: functional, cell-based; settings: Homo sapiens, 72 h
# SK-OV-3 [14] = experiment: cells; type: functional, cell-based; settings: Homo sapiens, SK-OV-3, 72 h; remark: listed apart in the source
# Penicillium cyclopium [15] = experiment: Antifungal activity against Penicillium cyclopium Westling after 7 days by microtiter method; type: functional; settings: 168 h
# DLD-1 = experiment: cells; type: functional, cell-based; settings: Homo sapiens, DLD-1, 72 h
# Aspergillus niger [16] = experiment: microbe, parasite or virus in culture; type: functional; settings: van Tiegen BAM4 ATCC 6275, 168 h
# Aureobasidium pullulans [17] = experiment: microbe, parasite or virus in culture; type: functional; settings: BAM10 ATCC 9348, 168 h
# Talaromyces funiculosus [18] = experiment: microbe, parasite or virus in culture; type: functional; settings: BAM22 ATCC 11797, 168 h
SMILES,MFC (Trichoderma viride [1]) [µg/mL],MFC (Trichoderma viride [2]) [µg/mL],MFC (Talaromyces funiculosus [3]) [µg/mL],IC50 (SK-OV-3 [4]) [nM],IC50 (cells) [nM],MFC (Aspergillus versicolor [5]) [µg/mL],MIC (Chaetomium globosum [6]) [µg/mL],MFC (Paecilomyces variotii [7]) [µg/mL],MFC (Penicillium cyclopium [8]) [µg/mL],MFC (Aureobasidium pullulans [9]) [µg/mL],MFC (Aspergillus versicolor [10]) [µg/mL],MFC (Paecilomyces variotii [11]) [µg/mL],MFC (Chaetomium globosum [12]) [µg/mL],MFC (Aspergillus niger [13]) [µg/mL],IC50 (LoVo) [nM],IC50 (SK-OV-3 [14]) [nM],MIC (Penicillium cyclopium [15]) [µg/mL],MFC (Aspergillus niger [16]) [µg/mL],MIC (Aureobasidium pullulans [17]) [µg/mL],MFC (Talaromyces funiculosus [18]) [µg/mL],further results
CCCSc1ccc2c(cc1=O)[C@@H](N)CCc1cc(OC)c(OC)c(OC)c1-2,2000,2000,2000,22,670,> 4000,> 4000,1000,2000,> 4000,> 4000,1000,> 4000,> 4000,3830,46,2000,> 4000,> 4000,2000,IC50 (MDA-MB-231): 4240 nM; IC50 (MCF7): 2080 nM; IC50 (DLD-1): 3420 nM
CCCCSc1ccc2c(cc1=O)[C@@H](N)CCc1cc(OC)c(OC)c(OC)c1-2,2000,2000,1000,9,2170,> 4000,130,1000,260,260,> 4000,1000,130,> 4000,1870,62,260,> 4000,260,1000,IC50 (MDA-MB-231): 4180 nM; IC50 (MCF7): 1460 nM; IC50 (DLD-1): 720 nM
CCCSc1ccc2c(cc1=O)[C@@H](NC(C)=O)CCc1cc(OC)c(OC)c(OC)c1-2,,> 4000,,,,> 4000,> 4000,,,,,> 4000,,,,,> 4000,> 4000,> 4000,> 4000,
COc1cc2c(c(OC)c1OC)-c1ccc(SC(C)C)c(=O)cc1[C@@H](N)CC2,2000,2000,1000,4,1680,> 4000,130,1000,500,260,> 4000,1000,130,> 4000,130,27,500,> 4000,260,1000,IC50 (MDA-MB-231): 5000 nM; IC50 (MCF7): 4900 nM; IC50 (DLD-1): 6260 nM
O=C(/C=C/c1ccccc1)c1ccccc1 [CHALCONE],500,500,130,,,2000,130,1000,260,500,2000,1000,130,65,,,260,65,500,130,
CCCCNC(=O)OCC#CI [IODOCARB],100,100,2,,,2,5,2,2,1,2,2,5,2,,,2,2,1,2,
COc1cc2c(c(OC)c1OC)-c1ccc(OC)c(=O)cc1[C@@H](NC(C)=O)CC2 [COLCHICINE],> 4000,> 4000,> 4000,198,586,> 4000,> 4000,> 4000,> 4000,0.001,> 4000,> 4000,> 4000,> 4000,119,210,> 4000,> 4000,0.001,> 4000,IC50 (MDA-MB-231): 25 nM; IC50 (MCF7): 41 nM; IC50 (DLD-1): 43 nM
CCSc1ccc2c(cc1=O)[C@@H](N)CCc1cc(OC)c(OC)c(OC)c1-2,,> 4000,,305,150,> 4000,> 4000,,,,,> 4000,,,390,409,> 4000,> 4000,> 4000,> 4000,IC50 (MDA-MB-231): 3550 nM; IC50 (MCF7): 1620 nM; IC50 (DLD-1): 510 nM
COc1cc2c(c(OC)c1OC)-c1ccc(SC(C)C)c(=O)cc1[C@@H](NC(C)=O)CC2,,> 4000,,,,> 4000,> 4000,,,,,> 4000,,,,,> 4000,> 4000,> 4000,> 4000,
COc1cccc2c1C(=O)c1c(O)c3c(c(O)c1C2=O)C[C@@](O)(C(=O)CO)C[C@@H]3O[C@H]1C[C@H](N)[C@H](O)[C@H](C)O1 [DOXORUBICIN],,,,32.6,850,,,,,,,,,,78.3,128,,,,,IC50 (DLD-1): 145 nM
CCSc1ccc2c(cc1=O)[C@@H](NC(C)=O)CCc1cc(OC)c(OC)c(OC)c1-2,,> 4000,,,,> 4000,> 4000,,,,,> 4000,,,,,> 4000,> 4000,> 4000,> 4000,
CCCCSc1ccc2c(cc1=O)[C@@H](NC(C)=O)CCc1cc(OC)c(OC)c(OC)c1-2,,> 4000,,,,> 4000,> 4000,,,,,> 4000,,,,,> 4000,> 4000,> 4000,> 4000,
